Laboratory results as given in ChEMBL document CHEMBL4477216, “Discovery and Optimization of Small Molecule Splicing Modifiers of Survival Motor Neuron 2 as a Treatment for Spinal Muscular Atrophy” (J Med Chem, 2016).

Columns and labels:
Homo sapiens [1] = species on record: Homo sapiens; assay: Inhibition of mRNA splicing of SMN2 exon 7 in GM03813 fibroblasts derived from SMA patient assessed as compound concentration required to increase SMN protein level by 1.5 times after 24 hrs by HTRF assay
[2] = AUC (0 to 6 hrs) in Sprague-Dawley rat at 10 mg/kg, po; assay type: ADME, organism-based; parameters: dose 10 mg/kg, time < 6 hr, route oral; conditions: in vivo
Summary of the method: (§1)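 Male Sprague-Dawley rats got a single oral 10 mg/kg dose as a suspension in 0.5% hydroxypropyl methylcellulose with 0.1% Tween-80. Plasma was sampled at several time points up to 6 h post dose to give AUC0-6h. Total brain concentration was taken at 6 h to give the brain/plasma ratio.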

[3] = Protein binding in human plasma; assay type: ADME, cell-free; conditions: read-out: PPB (converted)
[4] = Apparent permeability in human Caco2 cells; assay type: ADME, cell-based; conditions: Caco-2
Summary of the method: (§2)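 Bidirectional permeability was measured across a Caco-2 cell monolayer. Papp was reported, and efflux was expressed as the B-A/A-B ratio.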

[5] = Ratio of drug level in brain to plasma of Sprague-Dawley rat at 10 mg/kg, po measured at 6 hrs; assay type: ADME, organism-based; conditions: brain and plasma, read-out: BPR; summary of the method: as §1
[6] = Efflux ratio of apparent permeability from basolateral to apical over apical to basolateral side in human Caco2 cells; assay type: ADME, cell-based; conditions: Caco-2; summary of the method: as §2
Homo sapiens [7] = species on record: Homo sapiens; assay: Inhibition of mRNA splicing of human SMN2 exon 7 transfected in HEK293H cells assessed as compound concentration required to increase full-length SMN2 mRNA level by 1.5 times after 24 hrs by RT-qPCR analysis relative to GAPDH; assay type: cell-based
Summary of the method: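 HEK293H cells stably carrying the SMN2 minigene (exon 6 to 5' exon 8 fused to firefly luciferase) were plated and held for 6 h, then treated 24 h in duplicate at varying concentrations (0.5% DMSO). Full-length minigene mRNA and GAPDH were quantified by TaqMan RT-qPCR using actual PCR efficiencies. Results were normalized to GAPDH and DMSO and expressed as fold change versus DMSO.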

Homo sapiens [8] = species on record: Homo sapiens; assay: Inhibition of mRNA splicing of SMN2 exon 7 in GM03813 fibroblasts derived from SMA patient assessed as maximum fold increase of SMN protein level by 1.5 times after 24 hrs by HTRF assay relative to control

Row | EC1.5 (Homo sapiens [1]) [nM] | fold change (FC) (Homo sapiens [8]) | SMILES | EC1.5 (Homo sapiens [7]) [nM] | further results
1 | 120 | – | Cc1cn2cc(-c3cc4ccc(N5CCN(C)CC5)cc4c(=O)o3)nc2cn1 | – | AUC(0-t) at 6 h [2]: < 10 ng·h/mL
2 | 31 | – | Cc1cn2nc(-c3cc(=O)n4cc(N5CCNCC5)ccc4n3)cc2c(C)n1 | 6 | fraction unbound [3]: 0.3; Papp [4]: 14 ×10⁻⁶ cm/s; Kp at 6 h [5]: < 0.1; efflux ratio [6]: 2.8; AUC(0-t) at 6 h [2]: 380 ng·h/mL
3 | 290 | 1.6 | COc1ccc(-c2cc3ccc(N4CCNCC4)cc3c(=O)o2)cc1OC | 80 | –
4 | > 10000 | 1.3 | O=c1oc2cc(N3CCNCC3)ccc2cc1-c1cn2ccccc2n1 | 380 | –
5 | > 10000 | 1 | COc1ccc(-c2cn3ccc(N4CCNCC4)cc3nc2=O)cc1OC | > 10000 | –
6 | 13 | – | Cc1cn2cc(-c3cc4ccc(N5C[C@H]6CNC[C@H]6C5)cc4oc3=O)nc2c(C)n1 | 1 | –
7 | 66 | – | Cc1cn2cc(-c3cc4ccc(N5CCNCC5)cc4oc3=O)ccc2n1 | 5 | –
8 | 15 | – | Cc1cn2cc(-c3cc4ccc(N5CCNCC5)cc4oc3=O)nc2c(C)n1 | 2 | Kp at 6 h [5]: 6.5; AUC(0-t) at 6 h [2]: 340 ng·h/mL
9 | > 10000 | 1 | COc1ccc(-c2cnc3cc(N4CCNCC4)ccn3c2=O)cc1OC | 3200 | –
10 | > 10000 | 1.2 | COc1ccc(-c2cc3ccc(N4CCNCC4)cc3c(=O)[nH]2)cc1OC | 1400 | –
11 | 76 | – | Cc1cn2cc(-c3cc4ccc(N5CCN[C@@H](C(C)C)C5)cc4oc3=O)nc2c(C)n1 | 23 | –
12 | 640 | – | Cc1cn2cc(-c3cc4ccc(N5CC[C@H]6CNC[C@H]65)cc4oc3=O)nc2c(C)n1 | 28 | –
13 | 62 | – | CCN1CCN(c2ccc3cc(-c4cn5cc(C)nc(C)c5n4)c(=O)oc3c2)CC1 | 10 | –
14 | > 10000 | – | Cc1cc2oc(-c3cc4ccc(N5CCNCC5)cc4oc3=O)cc2c(C)n1 | 1500 | –
15 | 830 | 1.6 | COc1ccc(-c2cc(=O)n3cc(N4CCNCC4)ccc3n2)cc1OC | 120 | –
16 | > 10000 | – | Cc1cn2cc(-c3cc4ccc(N5CCN(C(C)(C)C)CC5)cc4oc3=O)nc2c(C)n1 | 59 | –
17 | 16 | – | Cc1cc2cc(-c3cc4ccc(N5CCNCC5)cc4oc3=O)oc2c(C)n1 | 4 | –
18 | 360 | 1.5 | O=c1oc2cc(N3CCNCC3)ccc2cc1-c1cn2ccsc2n1 | 110 | –
19 | 13 | – | Cc1cn2cc(-c3cc4ccc(N5CCN[C@H](C)C5)cc4oc3=O)nc2c(C)n1 | 3 | –
20 | 31 | – | Cc1cn2cc(-c3cc4ccc(N5CCN(C)CC5)cc4oc3=O)nc2c(C)n1 | 18 | fraction unbound [3]: 0.03; Papp [4]: 1.4 ×10⁻⁶ cm/s; Kp at 6 h [5]: 0.7; efflux ratio [6]: 1.1; AUC(0-t) at 6 h [2]: 530 ng·h/mL
21 | > 10000 | – | CCc1ccc2nc(-c3cc4ccc(N5CCNCC5)cc4oc3=O)cn2c1 | 2700 | –
22 | > 10000 | – | Cc1cn2nc(-c3cc4ccc(C5CCN(C)CC5)cc4oc3=O)cc2c(C)n1 | > 10000 | –
23 | 210 | – | Cc1cn2nc(-c3cc(=O)n4cc(C5CCN(C)CC5)ccc4n3)cc2c(C)n1 | 53 | –
24 | > 10000 | 1 | COc1ccc(-c2cc3ccc(N4CCNCC4)nc3oc2=O)cc1OC | 8800 | –
25 | 50 | – | Cc1cn2cc(-c3cc4ccc(C5CCN(C)CC5)cc4oc3=O)nc2c(C)n1 | 11 | –
26 | 60 | – | Cc1cn2cc(-c3cc4ccc(N5CCN(CCCF)[C@@H](C)C5)cc4oc3=O)nc2c(C)n1 | 19 | –
27 | 61 | – | Cc1cn2cc(-c3cc4ccc(N5CCC(N(C)C)CC5)cc4oc3=O)nc2c(C)n1 | 11 | –
28 | > 10000 | 1.1 | COc1ccc(-c2cc3ccc(N4CCNCC4)cc3oc2=O)cc1 | 2000 | –
29 | 450 | – | Cc1cn2cc(-c3cc4ccc(N5CCN(CCF)[C@@H](C)C5)cc4oc3=O)nc2c(C)n1 | 37 | –
30 | 66 | – | Cc1cn2cc(-c3cc4ccc(N5CCN6CCC[C@H]6C5)cc4oc3=O)nc2c(C)n1 | 21 | –
